ChEMBL document CHEMBL1130838, “N-[4-(1,1'-biphenyl)methyl]-4-(4-thiomorpholinylmethyl) benzenamines as non-oxazolidinone analogues of antimycobacterial U-100480” (1998)
Converted amounts (≈) assume the structure as drawn.

Columns and labels:
Mycobacterium avium [1] = assay: In vitro cytotoxicity against Mycobacterium avium (CIP 103317) was determined; format: functional
Mycobacterium gordonae = assay: In vitro cytotoxicity against Mycobacterium gordonae (CIP 6427) was determined; format: functional
How it was run: (§1)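 Broth microdilution in Middlebrook 7H9. Stocks were made in DMSO and filter-sterilized (0.2 μm), then serially diluted 2-fold in water. Tubes were incubated at 37°C for 10-15 days, with a drug-free control tube in each experiment. MIC (μg/mL) is the lowest concentration giving no visible turbidity.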

[2] = test system: Mycolicibacterium smegmatis; assay: In vitro cytotoxicity against Mycobacterium smegmatis CIP (103599) was determined; format: functional; how it was run: as §1
[3] = test system: Mycobacterium tuberculosis; assay: In vitro minimum inhibitory concentration against Mycobacterium tuberculosis CIP 103471 was determined; format: functional
How it was run: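 Broth microdilution in Middlebrook 7H9 with 10% ADC. DMSO stocks were filter-sterilised (0.2 μm nylon), then serially diluted 2-fold in water. Tubes were incubated at 37°C for 10-15 days alongside a drug-free control. MIC was the lowest concentration with no visible turbidity.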

Mycobacterium marinum = assay: In vitro cytotoxicity against Mycobacterium marinum (CIP 6423) was determined; format: functional; how it was run: as §1
Vero = assay: Minimal toxic dose that induced a reduction of 50% of cell growth in Vero cell line […]; format: functional, Chlorocebus sabaeus
How it was run: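 VERO monolayers in Dulbecco's modified MEM with 2% fetal calf serum were seeded at 9'10⁴ cells per well in six-well plates. Compounds, dissolved in DMSO at 10 mg/mL initially, were added after 24 h. Five days later, cells were trypsinised and counted in a Neubauer chamber. MTD50 was the concentration giving 50% growth reduction versus control.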

Mycobacterium avium [4] = assay: In vitro cytotoxicity against Mycobacterium avium (CIP 103317) was determined

SMILES | MIC (Mycobacterium avium [1]) [µg/mL] | MIC (Mycobacterium gordonae) [µg/mL] | MIC [2] [µg/mL] | MIC [3] [µg/mL] | MIC (Mycobacterium marinum) [µg/mL] | MTD50 (Vero) [µg/mL] | MIC (Mycobacterium avium [4]) [µg/mL]
O=C(Nc1ccc(CN2CCSCC2)cc1)c1ccc(-c2ccccc2)cc1 | > 16 | > 16 | > 16 | > 16 | > 16 | 16 | –
CN(Cc1ccc(-c2ccccc2)cc1)c1ccc(CN2CCSCC2)cc1 | 4 (≈ 10.3 µM) | > 16 | > 16 | 0.5 (≈ 1.29 µM) | 8 (≈ 20.6 µM) | 8 | –
C[N+](C)(Cc1ccc(-c2ccccc2)cc1)c1ccc(CN2CCSCC2)cc1.[I-] | 16 | 8 | > 16 | 8 | 16 | 16 | –
c1ccc(-c2ccc(CNc3ccc(CN4CCSCC4)cc3)cc2)cc1 | – | 8 (≈ 21.4 µM) | > 16 | 0.5 (≈ 1.33 µM) | 8 (≈ 21.4 µM) | 8 | 4 (≈ 10.7 µM)
NNC(=O)c1ccncc1 [ISONIAZID] | 32 (≈ 233 µM) | 32 (≈ 233 µM) | 64 (≈ 467 µM) | 0.25 (≈ 1.82 µM) | 16 (≈ 117 µM) | 32 | –
CN[C@@H]1[C@H](O[C@H]2[C@H](O[C@H]3[C@H](O)[C@@H](O)[C@H](N=C(N)N)[C@@H](O)[C@@H]3N=C(N)N)O[C@@H](C)[C@]2(O)C=O)O[C@@H](CO)[C@H](O)[C@H]1O [STREPTOMYCIN] | 4 (≈ 6.88 µM) | 16 (≈ 27.5 µM) | 8 (≈ 13.8 µM) | 0.5 (≈ 0.86 µM) | 32 (≈ 55 µM) | >64 | –
